Assay results reported in paper PMC7471454 (Acta Pharmacologica Sinica, 2019).
Entries after “also recorded” stand apart in the source; their conditions may differ.

Columns and labels:
hNav1.7 channels = hNav1.7 channels (Homo sapiens, UniProt Q15858); assay: cell-based; conditions: for inhibitory activity against Nav1.7 (in words): HEK293 cells stably expressing hNav1.7; for activity toward Nav1.7 relative to 10h: higher than that of 10h; for Nav1.7/Nav1.5 selectivity (in words): Nav1.7 versus Nav1.5
hNav1.5 channels = hNav1.5 channels (Homo sapiens, UniProt Q14524); assay: Whole-cell voltage-clamp on human Nav1.5 channels stably expressed in CHL cells; assay type: cell-based
Chain of hNav1.5 channels (Q14524 whole entry): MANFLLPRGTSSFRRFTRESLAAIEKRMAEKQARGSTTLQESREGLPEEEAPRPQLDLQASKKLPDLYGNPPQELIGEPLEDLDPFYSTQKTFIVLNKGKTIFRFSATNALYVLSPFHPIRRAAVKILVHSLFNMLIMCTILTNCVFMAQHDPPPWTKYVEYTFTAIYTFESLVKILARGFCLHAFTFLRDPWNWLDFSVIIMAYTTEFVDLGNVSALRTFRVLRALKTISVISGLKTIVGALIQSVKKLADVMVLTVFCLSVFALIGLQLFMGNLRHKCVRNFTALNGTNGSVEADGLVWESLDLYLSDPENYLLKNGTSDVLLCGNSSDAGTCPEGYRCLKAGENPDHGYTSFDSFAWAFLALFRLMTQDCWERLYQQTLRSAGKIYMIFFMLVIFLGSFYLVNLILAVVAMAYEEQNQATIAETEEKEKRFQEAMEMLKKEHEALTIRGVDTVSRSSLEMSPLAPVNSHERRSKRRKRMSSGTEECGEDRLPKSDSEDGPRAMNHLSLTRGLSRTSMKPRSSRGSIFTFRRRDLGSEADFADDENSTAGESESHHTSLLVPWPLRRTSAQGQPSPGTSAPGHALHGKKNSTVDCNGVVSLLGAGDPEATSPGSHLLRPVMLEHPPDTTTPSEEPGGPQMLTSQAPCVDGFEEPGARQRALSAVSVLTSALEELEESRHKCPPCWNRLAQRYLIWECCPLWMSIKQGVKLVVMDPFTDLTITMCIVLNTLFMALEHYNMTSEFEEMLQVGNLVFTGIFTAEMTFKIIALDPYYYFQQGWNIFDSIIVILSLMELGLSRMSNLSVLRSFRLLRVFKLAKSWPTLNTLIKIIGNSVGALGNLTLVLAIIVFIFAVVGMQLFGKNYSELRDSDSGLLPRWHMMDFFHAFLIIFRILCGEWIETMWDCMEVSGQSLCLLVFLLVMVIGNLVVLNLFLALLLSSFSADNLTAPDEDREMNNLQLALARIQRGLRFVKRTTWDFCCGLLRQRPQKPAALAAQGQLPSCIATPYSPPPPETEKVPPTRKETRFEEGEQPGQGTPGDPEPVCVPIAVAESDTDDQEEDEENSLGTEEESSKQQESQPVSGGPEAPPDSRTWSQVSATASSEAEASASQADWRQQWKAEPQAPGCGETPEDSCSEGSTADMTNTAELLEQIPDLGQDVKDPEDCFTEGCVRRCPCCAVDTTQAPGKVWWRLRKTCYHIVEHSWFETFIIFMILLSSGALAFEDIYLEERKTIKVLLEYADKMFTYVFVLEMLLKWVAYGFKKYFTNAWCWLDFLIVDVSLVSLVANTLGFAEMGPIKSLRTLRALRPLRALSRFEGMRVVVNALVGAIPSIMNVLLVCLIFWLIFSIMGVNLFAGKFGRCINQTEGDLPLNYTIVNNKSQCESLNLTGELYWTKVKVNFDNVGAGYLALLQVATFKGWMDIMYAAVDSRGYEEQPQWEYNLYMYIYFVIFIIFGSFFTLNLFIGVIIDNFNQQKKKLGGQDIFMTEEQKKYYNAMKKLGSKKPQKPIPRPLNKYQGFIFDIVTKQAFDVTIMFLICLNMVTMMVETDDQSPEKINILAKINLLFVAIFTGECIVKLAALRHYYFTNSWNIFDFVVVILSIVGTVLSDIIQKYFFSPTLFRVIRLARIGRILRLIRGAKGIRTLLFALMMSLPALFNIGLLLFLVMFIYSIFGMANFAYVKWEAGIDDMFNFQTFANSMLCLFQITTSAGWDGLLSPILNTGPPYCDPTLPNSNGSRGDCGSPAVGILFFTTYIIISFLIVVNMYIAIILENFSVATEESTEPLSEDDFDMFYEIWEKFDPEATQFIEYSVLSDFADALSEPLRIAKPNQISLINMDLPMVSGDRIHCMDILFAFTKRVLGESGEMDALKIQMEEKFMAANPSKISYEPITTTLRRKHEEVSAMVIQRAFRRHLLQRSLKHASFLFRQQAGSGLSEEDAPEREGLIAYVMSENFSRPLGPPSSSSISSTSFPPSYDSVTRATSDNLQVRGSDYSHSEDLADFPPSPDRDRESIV
Procedure, shortened: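 CHL cells stably expressing hNav1.5 were selected in G418 (500 µg/mL), plated on poly-L-lysine coverslips and used within 24 h. Whole-cell voltage clamp at room temperature, with CsF pipette and NaCl bath (pH 7.3); DMSO ≤0.5% final. After 5 min at −80 mV: hold −40 mV, 20 ms prepulse to −150 mV, 10 ms pulse to 0 mV at 1 Hz. Peak IDrug/IControl was fitted to a 3-parameter Hill equation for IC50.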

[1] = test system: native sodium currents in mouse DRG neurons; assay: Native sodium currents in isolated DRG neurons; assay type: cell-based; conditions: for reduction of sodium current amplitude: mouse DRG neurons
[2] = test system: neuronal excitability of small-diameter DRG neurons; assay: Firing frequency of DRG neurons; assay type: cell-based, mouse; conditions: 500 ms current injection, 10 and 100 nmol/L
[3] = test system: acetic acid-induced writhing in ICR mice; assay: Acetic acid-induced writhing test; assay type: in vivo, mouse; conditions: i.p. 30 min before 1.5% acetic acid, writhes counted for 30 min
Procedure, shortened: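 Male ICR mice (22–28 g) received test compound i.p. in 5% DMSO/95% (0.5% carboxymethyl cellulose sodium) at 0.2 mL/10 g, 30 min before i.p. 1.5% acetic acid (10 mL/kg). Writhes, defined as abdominal contraction with body elongation and hind-limb extension, were counted over 30 min under blinded assessment. Indomethacin 30 mg/kg p.o. was given 60 min prior as reference. n = 6–12; one-way ANOVA.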

| SMILES | inhibitory activity against Nav1.7 (in words) (hNav1.7 channels) | IC50 (hNav1.7 channels) [nM] | further results |
| --- | --- | --- | --- |
| CNCC(CC12CCC(c3ccccc31)c1ccccc12)Oc1ccc(S(=O)(=O)Nc2ncns2)cc1C#N (centres unmarked) [9a, 3-cyano-4-((1-(9,10-dihydro-9,10-ethanoanthracen-9-yl)-3-(methylamino)propan-2-yl)oxy)-N-(1,2,4-thiadiazol-5-yl)benzenesulfonamide] | not as good as that of MPT | – | – |
| CCNCC(CC12CCC(c3ccccc31)c1ccccc12)Oc1ccc(S(=O)(=O)Nc2ncns2)cc1C#N (centres unmarked) [9b, 3-cyano-4-((1-(9,10-dihydro-9,10-ethanoanthracen-9-yl)-3-(ethylamino)propan-2-yl)oxy)-N-(1,2,4-thiadiazol-5-yl)benzenesulfonamide] | not as good as that of MPT | – | – |
| CC(C)NCC(CC12CCC(c3ccccc31)c1ccccc12)Oc1ccc(S(=O)(=O)Nc2ncns2)cc1C#N (centres unmarked) [9c, 3-cyano-4-((1-(9,10-dihydro-9,10-ethanoanthracen-9-yl)-3-(isopropylamino)propan-2-yl)oxy)-N-(1,2,4-thiadiazol-5-yl)benzenesulfonamide] | not as good as that of MPT | – | – |
| CCN(C)CC(CCC12CCC(c3ccccc31)c1ccccc12)Oc1ccc(S(=O)(=O)Nc2ncns2)cc1C#N (centres unmarked) [10b, 3-cyano-4-((4-(9,10-dihydro-9,10-ethanoanthracen-9-yl)-1-(ethyl(methyl)amino)butan-2-yl)oxy)-N-(1,2,4-thiadiazol-5-yl)benzenesulfonamide] | weak | – | – |
| CC(C)N(C)CC(CCC12CCC(c3ccccc31)c1ccccc12)Oc1ccc(S(=O)(=O)Nc2ncns2)cc1C#N (centres unmarked) [10c, 3-cyano-4-((4-(9,10-dihydro-9,10-ethanoanthracen-9-yl)-1-(isopropyl(methyl)amino)butan-2-yl)oxy)-N-(1,2,4-thiadiazol-5-yl)benzenesulfonamide] | maintained the activity of 10a | – | – |
| C=CCN(C)CC(CCC12CCC(c3ccccc31)c1ccccc12)Oc1ccc(S(=O)(=O)Nc2ncns2)cc1C#N (centres unmarked) [10d, 4-((1-(allyl(methyl)amino)-4-(9,10-dihydro-9,10-ethanoanthracen-9-yl)butan-2-yl)oxy)-3-cyano-N-(1,2,4-thiadiazol-5-yl)benzenesulfonamide] | weak | – | – |
| C#CCN(C)CC(CCC12CCC(c3ccccc31)c1ccccc12)Oc1ccc(S(=O)(=O)Nc2ncns2)cc1C#N (centres unmarked) [10e, 3-cyano-4-((4-(9,10-dihydro-9,10-ethanoanthracen-9-yl)-1-(methyl(prop-2-yn-1-yl)amino)butan-2-yl)oxy)-N-(1,2,4-thiadiazol-5-yl)benzenesulfonamide] | maintained the activity of 10a | – | – |
| CN(CCc1ccccc1)CC(CCC12CCC(c3ccccc31)c1ccccc12)Oc1ccc(S(=O)(=O)Nc2ncns2)cc1C#N (centres unmarked) [10f, 3-cyano-4-((4-(9,10-dihydro-9,10-ethanoanthracen-9-yl)-1-(methyl(phenethyl)amino)butan-2-yl)oxy)-N-(1,2,4-thiadiazol-5-yl)benzenesulfonamide] | weak | – | – |
| CN(Cc1ccc(C(F)(F)F)cc1)CC(CCC12CCC(c3ccccc31)c1ccccc12)Oc1ccc(S(=O)(=O)Nc2ncns2)cc1C#N (centres unmarked) [10g, 3-cyano-4-((4-(9,10-dihydro-9,10-ethanoanthracen-9-yl)-1-(methyl(4-(trifluoromethyl)benzyl)amino)butan-2-yl)oxy)-N-(1,2,4-thiadiazol-5-yl)benzenesulfonamide] | maintained the activity of 10a | – | – |
| CCOCC(CCC12CCC(c3ccccc31)c1ccccc12)Oc1ccc(S(=O)(=O)Nc2ncns2)cc1C#N (centres unmarked) [10i, 3-cyano-4-((4-(9,10-dihydro-9,10-ethanoanthracen-9-yl)-1-ethoxybutan-2-yl)oxy)-N-(1,2,4-thiadiazol-5-yl)benzenesulfonamide] | – | – | activity toward Nav1.7 relative to 10h (hNav1.7 channels): 10 times |
| N#Cc1cc(S(=O)(=O)Nc2ncns2)ccc1OC(CCC12CCC(c3ccccc31)c1ccccc12)COCc1ccccc1 (centres unmarked) [10j, 4-((1-(benzyloxy)-4-(9,10-dihydro-9,10-ethanoanthracen-9-yl)butan-2-yl)oxy)-3-cyano-N-(1,2,4-thiadiazol-5-yl)benzenesulfonamide] | – | – | activity toward Nav1.7 relative to 10h (hNav1.7 channels): 10 times |
| CN(C)CCOCC(CCC12CCC(c3ccccc31)c1ccccc12)Oc1ccc(S(=O)(=O)Nc2ncns2)cc1C#N (centres unmarked) [10k, 3-cyano-4-((4-(9,10-dihydro-9,10-ethanoanthracen-9-yl)-1-(2-(dimethylamino)ethoxy)butan-2-yl)oxy)-N-(1,2,4-thiadiazol-5-yl)benzenesulfonamide] | – | ~10 | Nav1.7/Nav1.5 selectivity (in words) (hNav1.7 channels): well maintained |
| CNCCOCC(CCC12CCC(c3ccccc31)c1ccccc12)Oc1ccc(S(=O)(=O)Nc2ncns2)cc1C#N (centres unmarked) [10l, 3-cyano-4-((4-(9,10-dihydro-9,10-ethanoanthracen-9-yl)-1-(2-(methylamino)ethoxy)butan-2-yl)oxy)-N-(1,2,4-thiadiazol-5-yl)benzenesulfonamide] | – | ~10 | Nav1.7/Nav1.5 selectivity (in words) (hNav1.7 channels): well maintained |
| CN1CC(OCC(CCC23CCC(c4ccccc42)c2ccccc23)Oc2ccc(S(=O)(=O)Nc3ncns3)cc2C#N)C1 (centres unmarked) [10m, 3-cyano-4-((4-(9,10-dihydro-9,10-ethanoanthracen-9-yl)-1-((1-methylazetidin-3-yl)oxy)butan-2-yl)oxy)-N-(1,2,4-thiadiazol-5-yl)benzenesulfonamide] | – | 2.98 | – |
| N#Cc1cc(S(=O)(=O)Nc2ncns2)ccc1OC(CCC12CCC(c3ccccc31)c1ccccc12)COCCN1CCC1 (centres unmarked) [10n, 4-((1-(2-(azetidin-1-yl)ethoxy)-4-(9,10-dihydro-9,10-ethanoanthracen-9-yl)butan-2-yl)oxy)-3-cyano-N-(1,2,4-thiadiazol-5-yl)benzenesulfonamide] | – | 5.38 | Nav1.7/Nav1.5 selectivity (in words) (hNav1.7 channels): good selectivity |
| N#Cc1cc(S(=O)(=O)Nc2ncns2)ccc1OC(CCC12CCC(c3ccccc31)c1ccccc12)COCCN1CCCC1 (centres unmarked) [10o, 3-cyano-4-((4-(9,10-dihydro-9,10-ethanoanthracen-9-yl)-1-(2-(pyrrolidin-1-yl)ethoxy)butan-2-yl)oxy)-N-(1,2,4-thiadiazol-5-yl)benzenesulfonamide] | – | 0.64 ± 0.3 | selectivity for Nav1.7 over Nav1.5 (hNav1.7 channels; from the Nav1.5 and Nav1.7 IC50): > 50 000 times; IC50 (hNav1.5 channels): 33600 nM; reduction of sodium current amplitude ([1]; 10 nmol/L): 24% ± 6%; reduction of sodium current amplitude ([1]; 100 nmol/L): 40% ± 6%; effect on native sodium currents (in words) ([1]; mouse small-sized DRG neurons, 10 and 100 nmol/L): dose-dependently decreased the sodium currents; effect on action potentials / firing frequency (in words) [2]: dramatically suppressed depolarizing current-elicited neuronal discharge; also recorded: dose-dependently suppressed; effect on acetic acid-induced writhing (in words) [3]: dose-dependently decreased |
| N#Cc1cc(S(=O)(=O)Nc2ncns2)ccc1OC(CCC12CCC(c3ccccc31)c1ccccc12)COCCN1CCCCC1 (centres unmarked) [10p, 3-cyano-4-((4-(9,10-dihydro-9,10-ethanoanthracen-9-yl)-1-(2-(piperidin-1-yl)ethoxy)butan-2-yl)oxy)-N-(1,2,4-thiadiazol-5-yl)benzenesulfonamide] | – | 12.5 | Nav1.7/Nav1.5 selectivity (in words) (hNav1.7 channels): good selectivity |
| N#Cc1cc(S(=O)(=O)Nc2ncns2)ccc1OC(CCC12CCC(c3ccccc31)c1ccccc12)COCCN1CCOCC1 (centres unmarked) [10q, 3-cyano-4-((4-(9,10-dihydro-9,10-ethanoanthracen-9-yl)-1-(2-morpholinoethoxy)butan-2-yl)oxy)-N-(1,2,4-thiadiazol-5-yl)benzenesulfonamide] | – | 33.5 | Nav1.7/Nav1.5 selectivity (in words) (hNav1.7 channels): good selectivity |
| Nc1[nH]ncc1-c1cc(Cl)ccc1Oc1cc(F)c(S(=O)(=O)Nc2cscn2)cc1Cl [PF-05089771, 4-[2-(5-Amino-1H-pyrazol-4-yl)-4-chlorophenoxy]-5-chloro-2-fluoro-N-1,3-thiazol-4-ylbenzenesulfonamide, reference compound] | – | – | effect on action potentials / firing frequency (in words) [2]: dose-dependently suppressed; effect on acetic acid-induced writhing (in words) [3]: dose-dependently decreased |
